Series [1] relates to Plasma. The experiment in a line: Drug metabolism in CD1 mouse plasma assessed as oxidative metabolites formation at 6 mg/kg, ip dosed once daily for 3 days followed by dosing of 1:1 mixtures of 2-(2-Carboxyethyl)-4-methyl-5-propyl-(3-13C-furan)-3-13Ccarboxylateand test compound on day 4 and 5 measured 1 hr post dose on day 5 by HPLC-MS analysis. In kind it is ADME, organism-based. As to conditions: in vivo. A digest of the protocol:
(§1)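 CMPF given 6 mg/kg i.p. once daily for three days. On days four and five, 1:1 mixtures of stable-isotope-labelled and unlabelled CMPF were dosed. Mice were killed 1 h after the day-five dose. Plasma, adipose, muscle and liver were collected and analysed by HPLC-MS (MS/MS for product ions). Metabolites were identified by their distinctive isotope patterns from the labelled/unlabelled mixture.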

In series [2] the test system is Liver. The experiment in a line: Drug metabolism in CD1 mouse liver assessed as diacylglycerol conjugate formation at 6 mg/kg, ip dosed once daily for 3 days followed by dosing of 1:1 mixtures of 2-(2-Carboxyethyl)-4-methyl-5-propyl-(3-13C-furan)-3-13Ccarboxylateand test compound on day 4 and 5 measured 1 hr post dose on day 5 by HPLC-MS analysis. As to conditions: in vivo. In kind it is ADME, organism-based. In short, it runs like this: (§2)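 Mice received CMPF 6 mg/kg intraperitoneally for three days, then 1:1 labeled/unlabeled CMPF mixtures on days four and five. On day five they were euthanized 1 h post-dose, and plasma, adipose, muscle and liver were collected. Samples were analysed by HPLC-MS, with MS/MS of product ions. Metabolites were identified by the distinctive isotope patterns from the 1:1 label mixture.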

Series [3] deals with Plasma. The experiment in a line: Drug metabolism in CD1 mouse plasma assessed as glycerol conjugate formation at 6 mg/kg, ip dosed once daily for 3 days followed by dosing of 1:1 mixtures of 2-(2-Carboxyethyl)-4-methyl-5-propyl-(3-13C-furan)-3-13Ccarboxylateand test compound on day 4 and 5 measured 1 hr post dose on day 5 by HPLC-MS analysis. The series is classed as ADME, organism-based. As to conditions: in vivo. In short, it runs like this:
as §1

The subject of series [4] is Plasma. Nature of the series: Drug metabolism in CD1 mouse plasma assessed as loss of C2 carboxyl during fragmentation at 6 mg/kg, ip dosed once daily for 3 days followed by dosing of 1:1 mixtures of 2-(2-(Carboxy-13C)ethyl)-4-methyl-5-propylfuran-3-carboxylic-2-13C Acid and test compound on day 4 and 5 measured 1 hr post dose on day 5 by HPLC-MS analysis. In kind it is ADME, organism-based. As to conditions: in vivo. In short, it runs like this: as §1

The nature of series [5]: Half life in mouse at 1 mg/kg, iv. As to conditions: in vivo. The series is classed as ADME, organism-based. A digest of the protocol:
(§3)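 Mouse pharmacokinetics after single intravenous CMPF dosing at 1 or 3 mg/kg. Plasma exposure was followed over time to derive AUC, C0, terminal half-life, clearance and volume of distribution.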

Series [6] is described as follows: Drug metabolism in CD1 mouse muscle assessed as loss of C2 carboxyl during fragmentation at 6 mg/kg, ip dosed once daily for 3 days followed by dosing of 1:1 mixtures of 2-(2-Carboxyethyl)-4-methyl-5-(1-propyl-1-13C)furan-3-carboxylic Acid and test compound on day 4 and 5 measured 1 hr post dose on day 5 by HPLC-MS analysis. As to conditions: in vivo. The series is classed as ADME, organism-based, Muscle tissue. A digest of the protocol: as §2

The test system of series [7] is Liver. Nature of the series: Drug metabolism in CD1 mouse liver assessed as monoacylglycerol conjugate formation at 6 mg/kg, ip dosed once daily for 3 days followed by dosing of 1:1 mixtures of 2-(2-Carboxyethyl)-4-methyl-5-(1-propyl-1-13C)furan-3-carboxylic Acid and test compound on day 4 and 5 measured 1 hr post dose on day 5 by HPLC-MS analysis. The series is classed as ADME, organism-based. As to conditions: in vivo. In short, it runs like this:
as §2

Series [8] relates to Liver. The experiment in a line: Drug metabolism in CD1 mouse liver assessed as loss of C2 carboxyl during fragmentation at 6 mg/kg, ip dosed once daily for 3 days followed by dosing of 1:1 mixtures of 2-(2-Carboxyethyl)-4-methyl-5-(1-propyl-1-13C)furan-3-carboxylic Acid and test compound on day 4 and 5 measured 1 hr post dose on day 5 by HPLC-MS analysis. In kind it is ADME, organism-based. As to conditions: in vivo. A digest of the protocol:
as §2

Series [9] has as its system Liver. Nature of the series: Drug metabolism in CD1 mouse liver assessed as oxidative metabolites formation at 6 mg/kg, ip dosed once daily for 3 days followed by dosing of 1:1 mixtures of 2-(2-Carboxyethyl)-4-methyl-5-propyl-(3-13C-furan)-3-13Ccarboxylateand test compound on day 4 and 5 measured 1 hr post dose on day 5 by HPLC-MS analysis. As to conditions: in vivo. The series is classed as ADME, organism-based. In short, it runs like this:
as §2

Series [10] has as its system Plasma. Nature of the series: Drug metabolism in CD1 mouse plasma assessed as glucuronide conjugate formation at 6 mg/kg, ip dosed once daily for 3 days followed by dosing of 1:1 mixtures of 2-(2-Carboxyethyl)-4-methyl-5-(1-propyl-1-13C)furan-3-carboxylic Acid and test compound on day 4 and 5 measured 1 hr post dose on day 5 by HPLC-MS analysis. The series is classed as ADME, organism-based. As to conditions: in vivo. In short, it runs like this: as §1

The test system of series [11] is Plasma. The experiment in a line: Drug metabolism in CD1 mouse plasma assessed as diacylglycerol conjugate formation at 6 mg/kg, ip dosed once daily for 3 days followed by dosing of 1:1 mixtures of 2-(2-Carboxyethyl)-4-methyl-5-(1-propyl-1-13C)furan-3-carboxylic Acid and test compound on day 4 and 5 measured 1 hr post dose on day 5 by HPLC-MS analysis. In kind it is ADME, organism-based. As to conditions: in vivo. In short, it runs like this: as §1

In series [12] the test system is Plasma. The experiment in a line: Drug metabolism in CD1 mouse plasma assessed as diacylglycerol conjugate formation at 6 mg/kg, ip dosed once daily for 3 days followed by dosing of 1:1 mixtures of 2-(2-Carboxyethyl)-4-methyl-5-propyl-(3-13C-furan)-3-13Ccarboxylateand test compound on day 4 and 5 measured 1 hr post dose on day 5 by HPLC-MS analysis. As to conditions: in vivo. The series is classed as ADME, organism-based. In short, it runs like this:
as §1

In series [13] the test system is Plasma. Nature of the series: Drug metabolism in CD1 mouse plasma assessed as monoacylglycerol conjugate formation at 6 mg/kg, ip dosed once daily for 3 days followed by dosing of 1:1 mixtures of 2-(2-Carboxyethyl)-4-methyl-5-(1-propyl-1-13C)furan-3-carboxylic Acid and test compound on day 4 and 5 measured 1 hr post dose on day 5 by HPLC-MS analysis. In kind it is ADME, organism-based. As to conditions: in vivo. In short, it runs like this: as §1

The test system of series [14] is Plasma. Nature of the series: Plasma concentration in human. In kind it is ADME, cell-free.
Series [15] can be described thus: Drug metabolism in CD1 mouse muscle assessed as monoacylglycerol conjugate formation at 6 mg/kg, ip dosed once daily for 3 days followed by dosing of 1:1 mixtures of 2-(2-(Carboxy-13C)ethyl)-4-methyl-5-propylfuran-3-carboxylic-2-13C Acid and test compound on day 4 and 5 measured 1 hr post dose on day 5 by HPLC-MS analysis. The series is classed as ADME, organism-based, Muscle tissue. As to conditions: in vivo. In short, it runs like this: as §2

Series [16] has as its system Plasma. The experiment in a line: Drug metabolism in CD1 mouse plasma assessed as diacylglycerol conjugate formation at 6 mg/kg, ip dosed once daily for 3 days followed by dosing of 1:1 mixtures of 2-(2-(Carboxy-13C)ethyl)-4-methyl-5-propylfuran-3-carboxylic-2-13C Acid and test compound on day 4 and 5 measured 1 hr post dose on day 5 by HPLC-MS analysis. In kind it is ADME, organism-based. As to conditions: in vivo. A digest of the protocol: as §1

Series [17] is described as follows: Half life in mouse at 3 mg/kg, iv. As to conditions: in vivo. The series is classed as ADME, organism-based. In short, it runs like this:
as §3

Series [18] relates to Plasma. Nature of the series: Drug metabolism in CD1 mouse plasma assessed as glucuronide conjugate formation at 6 mg/kg, ip dosed once daily for 3 days followed by dosing of 1:1 mixtures of 2-(2-Carboxyethyl)-4-methyl-5-propyl-(3-13C-furan)-3-13Ccarboxylate and test compound on day 4 and 5 measured 1 hr post dose on day 5 by HPLC-MS analysis. As to conditions: in vivo. In kind it is ADME, organism-based. A digest of the protocol: as §1

A short description of series [19]: Drug metabolism in CD1 mouse adipose assessed as loss of C2 carboxyl during fragmentation at 6 mg/kg, ip dosed once daily for 3 days followed by dosing of 1:1 mixtures of 2-(2-(Carboxy-13C)ethyl)-4-methyl-5-propylfuran-3-carboxylic-2-13C Acid and test compound on day 4 and 5 measured 1 hr post dose on day 5 by HPLC-MS analysis. As to conditions: in vivo. In kind it is ADME, organism-based, Adipose tissue. A digest of the protocol: as §2

Series [20] is described as follows: AUC in mouse at 3 mg/kg, iv. In kind it is ADME, organism-based. As to conditions: in vivo.

Data on 1 molecule can be found in ChEMBL document CHEMBL4004837, “Synthesis and Characterization of Urofuranoic Acids: In Vivo Metabolism of 2-(2-Carboxyethyl)-4-methyl-5-propylfuran-3-carboxylic Acid (CMPF) and Effects on in Vitro Insulin Secretion” (J Med Chem, 2017).

`CCCc1oc(CCC(=O)O)c(C(=O)O)c1C`: the Drug metabolism result in series [1] is “Metabolite_Notdetected”; in series [2], “Metabolite_Notdetected”; in [3], “Metabolite_Notdetected”; in series [4] it was “Metabolite_Detected”; in [6], “Metabolite_Detected”; in series [7], “Metabolite_Notdetected”. In addition, the Drug metabolism entry in series [8] is recorded as “Metabolite_Detected”; in series [9], “Metabolite_Notdetected”; in series [10], “Metabolite_Detected”; in [11], “Metabolite_Notdetected”; in [12], “Metabolite_Notdetected”; in [13], “Metabolite_Notdetected”. Also, the Drug metabolism entry in series [15] is “Metabolite_Notdetected”; in [16], “Metabolite_Notdetected”; in series [18], “Metabolite_Detected”; in series [19], “Metabolite_Detected”. The half-life was 4.5 h in [5] and 3.27 h in series [17]. In addition, the concentration in series [14] fell in the range of 20 to 40 µM. The molecule further gave an area under the curve (AUC) in series [20] of 210 µM·h.

A word on the half-life: it is the time needed for the level to fall by half in the phase considered. The term AUC denotes concentration integrated over time. A lower AUC goes with low exposure.
